APP 5'UTR act – APP 5'UTR luciferase reporter activation; SH-SY5Y APP 5'UTR luciferase reporter, luminescence; zero percent = DMSO vehicle wells; activation, % at 2 µM; actives 1% (n = 190,000); AID 1276;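 active means activation above a set limit, based on mean plus 3 SD of controls, cut at about 140% in these data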
NF-kB expr up – raises NF-kB expression in human neuronal cells; AID 1239; fold change at 12.5 µM; NF-kB reporter expression; hits give high values; actives 1.6% (n = 190,000); in the data active means fold change above about 3.3
STAT1 inh – STAT1 signaling inhibition; AID 920; inhibition, % at 5.5 µM; actives 0.35% (n = 200,000); NIH 3T3 STAT1-luciferase reporter, IFN-gamma, luminescence;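 active means inhibition above a set limit, the mean inhibition across all tested compounds plus 3 SD, cut at about 34% in these data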;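 further: 0% = IFN-gamma with DMSO and 100% = IFN-gamma with 300 µM nifuroxazide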
STAT1 act – activators of IFN-gamma induced STAT1 signaling. AID 932. activation (% of control), % at 5.5 µM. actives 2.6% (n = 200,000). NIH 3T3 STAT1-luciferase reporter, luminescence; 100% = IFN-gamma alone, no compound;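 active means activation above the screen-wide mean activation plus 3 SD, cut at about 130% in these data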;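 further: raw ratio to IFN-gamma control signal so 100% means no change and 0% no light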
STAT3 inh – STAT3 signaling inhibition; U3A cells, IL-6 STAT3-luciferase reporter, luminescence; host cell line lacks STAT1; actives 0.89% (n = 190,000); inhibition, % at 5.5 µM;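 active means inhibition above the mean inhibition across all screened compounds plus 3 SD, cut at about 44% in these data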;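 further: 0% = DMSO only wells and 100% = 100 µM nifuroxazide control wells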
STAT3 activator – increases IL-6 driven STAT3 reporter signal | actives 0.91% (n = 190,000) | U3A cells, IL-6 STAT3-luciferase reporter, luminescence; 100% = signal with IL-6 EC80 alone | activation (% of control), % at 5.6 µM | AID 871;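 active means activation above the screen-wide mean of compound activation plus 3 SD, cut at about 130% in these data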;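 further: 0% = background luminescence of wells with medium and substrate only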
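system = STAT3-luciferase reporter U3A cells | reagent = IL-6 stimulus at 33 ng/mL final | timing = 1 h compound pre-exposure, 6 h IL-6 stimulation, 37 °C | measured by = luminescence | evaluation = % activation versus median of IL-6-stimulated wells | control set = IL-6-only wells as 100% reference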
Numbers without * were called inactive; x = not tested or not shown. Compounds with a hit are over-represented: about 4.9% of the library has one in this group of screens.

SMILES | APP 5'UTR act | NF-kB expr up | STAT1 inh | STAT1 act | STAT3 inh | STAT3 activator
O=C(CSCc1ccccc1Br)N/N=C/c1ccccc1C(=O)O | 5.0 | 0.92 | -13.0 | 110.1 | 1.3 | 108.8
CCOC(=O)c1[nH]c(C)c(C(=O)c2ccc(C)cc2)c1C | -94.9 | 1.86 | -18.3 | 116.7 | 0.8 | 99.5
CN(C)c1ccc(N/C=C/C(=O)c2ccccc2)cc1 | 125.0 | 2.01 | 44.8* | 58.6 | 84.1* | 33.1
CCOC(=O)c1cc(-c2ccc(C)cc2)nc2nc(SC)[nH]c(=O)c12 | 3.5 | 3.99* | 0.8 | 99.3 | 16.2 | 84.9
Cc1ccc(/C=N/NC(=O)c2nn(C)cc2Cl)cc1 | 42.5 | 2.13 | -32.7 | 128.9* | 10.2 | 94.4
COc1ccc(C(=O)OCc2csc(C)n2)c(O)c1 | 34.1 | 2.87 | -43.8 | 138.7* | 3.3 | 99.2
CCn1c(C)nc2cc(C(=O)N/N=C/c3ccccc3C)ccc21 | 95.6 | 3.91* | -45.2 | 143.2* | 17.9 | 86.4
Cc1c([N+](=O)[O-])c([N+](=O)[O-])nn1CC(=O)N1CCCCC1 | 4.9 | 0.88 | 15.6 | 86.2 | -2.2 | 99.9
CCOc1ccc(C(=O)Nc2ccc(NC(=S)NC(=O)CC)cc2)cc1Cl | 6.3 | 1.34 | 4.4 | 96.0 | 3.3 | 93.1
O=C(CSc1nc2ccccc2s1)Nc1cc(S(=O)(=O)N2CCOCC2)ccc1O | -1.0 | 0.9 | -6.3 | 105.7 | -24.9 | 121.0
Cc1ccc(OCC(=O)O)c(-n2nc3ccccc3n2)c1 | -4.2 | 1.09 | 9.7 | 91.2 | 0.5 | 104.7
O=C(NC(=S)Nc1ccc2c(c1)OCO2)c1ccc(Cl)cc1 | 164.8* | 2.49 | -34.4 | 130.2* | -9.6 | 110.5
N/C(=N\OC(=O)/C=C/c1ccccc1)c1ccccc1 | 136.4* | 5.86* | -41.1 | 137.7* | -2.5 | 102.3
Cc1cc(C(=O)CSc2nc3ccccc3o2)c(C)n1CC1CCCO1 (configuration not stated) | 46.6 | 0.78 | -32.1 | 142.4* | 35.9 | 70.7
O=C(NCCc1cccs1)C1CC(c2ccc([N+](=O)[O-])cc2)=NO1 (configuration not stated) | 62.3 | 2.26 | -48.4 | 144.5* | -11.9 | 115.2
Cn1cccc1C(=O)OCc1csc(-c2ccccc2)n1 | 149.6* | 5.75* | -37.2 | 134.0* | 33.4 | 74.7
CNC(=S)N/N=C(\C)c1ccc(N2CCOCC2)cc1 | 31.2 | 6.32* | 2.6 | 97.7 | 38.1 | 69.6
CC1(C)CC(=O)c2c(O)cc(OCc3ccc(Br)cc3)cc2O1 | 138.7* | 1.54 | -50.0 | 145.7* | -13.5 | 116.9
S=C(Nc1ccccc1)Nc1nc2ccccc2n1CCOc1ccc(Br)cc1 | 10.5 | 1.05 | 8.1 | 92.6 | -1.0 | 100.4
c1ccc(-c2nc(C3CCCCC3)no2)cc1 | 18.9 | 1.22 | -21.3 | 119.4 | -9.2 | 111.3
C=CCc1c(C)[nH]c(=O)[nH]c1=O | -3.0 | 1.03 | -12.1 | 112.0 | 11.2 | 91.3
Cn1c(Oc2ccc(Cl)cc2)c(C=O)c2ccccc21 | 6.0 | 1.34 | 15.1 | 86.4 | -35.0 | 141.0*
COc1ccc(OC)c(NC(=O)CN(Cc2ccccc2)S(C)(=O)=O)c1 | -21.6 | 1.03 | 2.7 | 97.7 | 6.4 | 102.6
COc1ccc(C(=O)Nc2ccc(S(=O)(=O)Nc3onc(C)c3C)cc2)c(OC)c1 | 0.2 | 1.2 | -2.7 | 101.5 | 1.2 | 100.1
COc1ccc2cc(C(=O)C3CCCN(C(=O)/C=C/c4ccccn4)C3)ccc2c1 (configuration not stated) | -5.3 | 0.99 | 5.4 | 93.8 | 13.2 | 92.3
SMILES | APP 5'UTR act | NF-kB expr up | STAT1 inh | STAT1 act | STAT3 inh | STAT3 activator
Cc1ccccc1-c1nnc(-c2ccc(Br)cc2)o1 | 68.9 | 2.98 | -54.6 | 149.9* | 2.2 | 100.6
Cc1nc(C(=O)N2CCc3c([nH]c4ccccc34)C2c2cc(F)ccc2F)cs1 (configuration not stated) | 10.4 | 1.26 | -0.8 | 99.9 | -23.5 | 134.1*
CCCN=Cc1sc2ccc(OCC)cc2c1O | 45.4 | 1.82 | -32.8 | 129.8* | 15.3 | 90.0
Cc1ccc(NC(=O)Cn2ccc([N+](=O)[O-])n2)cc1Cl | -7.5 | 0.9 | -0.5 | 98.7 | 21.9 | 84.5
Nc1cccc(-c2nc3ccccc3s2)c1 | 129.6 | 5.9* | -51.6 | 147.4* | -0.6 | 103.5
Cc1ccc(Nc2n[nH]c(C)c2[N+](=O)[O-])c(C)c1 | 27.5 | 5.29* | -8.2 | 107.1 | -7.1 | 107.0
Cc1cc(/C=C2\NC(=S)N(C)C2=O)ccc1N1CCCC1 | 124.8 | 2.99 | -42.1 | 137.5* | 5.0 | 106.1
O=C(NCCC1=CCCCC1)NC12CC3CC(CC(C3)C1)C2 | 173.3* | 1.43 | -47.5 | 143.8* | -17.6 | 116.8
O=C(O)c1ccc(Nc2cnc3ccccc3n2)cc1 | 5.2 | 1.85 | -33.2 | 130.6* | 2.2 | 104.8
O=C(Nc1ccc(C(=O)N2CCOCC2)cc1)c1cccs1 | 6.0 | 1.19 | 3.4 | 96.9 | 5.7 | 96.7
O=C(Cc1cccs1)Nc1ccc(-c2nc3ccccc3[nH]2)cc1 | 151.7* | 2.67 | -50.7 | 145.3* | -13.3 | 114.8
Clc1ncc(Cn2cccn2)s1 | -2.1 | 1.36 | -5.3 | 102.1 | -2.7 | 106.4
N/N=C(\c1ccccc1)C12CN3CN(CN(C3)C1)C2 | -19.0 | 1.03 | -5.9 | 105.2 | -0.8 | 100.9
CCc1ccc(C2c3[nH]c4ccccc4c3CCN2C(=O)c2cc(C)nn2C)cc1 (configuration not stated) | -14.2 | 0.75 | 13.1 | 87.7 | -31.5 | 133.4*
Cc1ccc(NC(=S)N/C(=N/S(=O)(=O)c2ccccc2)c2ccccc2)cc1 | 55.1 | 2.35 | -48.8 | 142.6* | -1.8 | 101.4
CCCCOC(=O)Nc1nc2ccc(OC)cc2s1 | 31.5 | 2.2 | -20.6 | 119.0 | 15.0 | 89.8
Cc1c(N(C(=O)Cc2cccs2)C2(C(=O)NC3CCCC3)CCCCC2)c(=O)n(-c2ccccc2)n1C | 9.0 | 4.13* | 2.0 | 97.5 | 11.7 | 99.9
CCOC(=O)C1CCCN(C(=O)/C=C/c2ccc(Cl)cc2)C1 (configuration not stated) | 8.1 | 1.3 | -2.2 | 100.1 | 12.1 | 96.6
Cc1cc(C)n(CCN(C)C(=O)CCc2nnc(CCC3CCCCC3)o2)n1 | 70.3 | 3.1 | -42.7 | 140.0* | -2.0 | 107.0
CC1CCN(Cc2nc(-c3ccccc3)no2)CC1 | 74.9 | 3.35* | -46.1 | 142.2* | -0.7 | 104.2
COc1cc(-c2nc(-c3cccc(C)c3)no2)cc(OC)c1OC | 18.4 | 1.37 | -12.0 | 111.1 | 0.9 | 100.8
O=C(Nc1ccc(-c2cn3ccccc3n2)cc1)c1ccco1 | 121.5 | 2.35 | -50.1 | 144.3* | 13.8 | 91.7
CSc1ccc(-c2ccco2)nn1 | 29.3 | 1.73 | -32.2 | 128.6* | -2.3 | 104.9
Cc1cccc(NC(=O)c2cc3ccccc3o2)c1 | 177.8* | 6.7* | -39.1 | 136.1* | 8.0 | 95.7
CCN(C(=O)COC(=O)c1ccc2c(=O)n3c(nc2c1)CCC3)C1CCS(=O)(=O)C1 (configuration not stated) | 4.2 | 1.03 | -0.8 | 99.0 | -0.8 | 103.8
Cn1cc(CNCc2ccc(OC(F)(F)F)cc2)c(-c2ccc3c(c2)OCCO3)n1 | 10.5 | 0.57 | 33.4 | 68.6 | 56.3* | 54.4
Cc1c([N+](=O)[O-])nnn1-c1cc(Cl)cc(Cl)c1 | -11.9 | 1.1 | -4.9 | 103.1 | 2.4 | 99.7
